A1 apoptosis 2 = A1 inhibition read as caspase activation. MEF A1-2A-BIM cells, caspase-Glo luminescence, 3 h; percent of clofoctol response, DMSO zero. caspase activation, % (test concentration not listed). 24,000 tested, under 10 active. AID 2465; in the data active means caspase activation above about 5.9%
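System: mouse embryonic fibroblasts co-expressing A1 and BIM (A1-2A-BIM), primed for A1 dependence; amount: 2500 cells/well; doses: 50 nL pinned compound; schedule: cells settled overnight, compound exposure 3 h at 37 °C, 5% CO2; detection: Caspase-Glo 3/7 luminescence, 1 h at room temperature; read-out: Caspase-3/7 activation, seen as rise in luminescence signal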
T cruzi HTS = inhibitors of intracellular Trypanosoma cruzi; activity score (inhibition), % at 5.01 µM; actives 4.9% (n = 22,000); AID 651903; intracellular Trypanosoma cruzi in host cells, plate reader; in the data active means activity score above about 55%;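 further: parasites and compound incubated about four days before reading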
INS-1E ATP HTS = preserves ATP levels in cytokine-treated INS-1E cells; INS-1E cytokine-induced death, ATP luminescence, 48 h; normalised: neutral wells 0, positive control 100; protection from cytokine-induced ATP loss, % at 10 µM; actives 0.1% (n = 20,000); AID 488910;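 active means mean replicate protection from cytokine-induced ATP loss at least 50% and at least 75% of replicates each reaching 50%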
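Material: INS-1E rat cells; Quantity: 8000 cells/well; Buffer or medium: phenol-red-free RPMI with 5% fetal bovine serum; Probe or stimulus: cytokine cocktail of IFN-γ, TNF-α and IL-1β; Compound dosing: single test concentration per compound, delivered by pin transfer; Incubation: 48 h co-treatment, 10 min post-lysis read; Signal: CellTiter-Glo luminescence.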
Each line names hits and unclear results; the compound was inactive in the other large screens. Shown is part of a subset that was picked to be rich in hits.

C[C@H](CO)N1C[C@H](C)[C@H](CN(C)C(=O)Nc2cccc3ccccc23)Oc2ncc(-c3cc4ccccc4o3)cc2C1=O	T cruzi HTS 71 (no result: INS-1E ATP HTS)
O=C(N/N=C/c1cc(Br)c(O)c(Br)c1)c1ccccc1O	none (no result: A1 apoptosis 2)
C[C@H]1CN([C@@H](C)CO)C(=O)c2cc(NS(=O)(=O)c3ccccc3)ccc2O[C@@H]1CN(C)S(=O)(=O)c1cccs1	none
C[C@H](CO)N1C[C@H](C)[C@@H](CN(C)Cc2ccc(Oc3ccccc3)cc2)Oc2c(NS(=O)(=O)c3ccc(Cl)cc3)cccc2C1=O	T cruzi HTS 65 (no result: A1 apoptosis 2)
C[C@H](CO)N1C[C@H](C)[C@@H](CN(C)S(=O)(=O)c2ccc(Cl)cc2)Oc2ccc(N(C)C)cc2C1=O	none
C[C@H](CO)N1C[C@H](C)[C@H](CN(C)C)Oc2ccc(NS(=O)(=O)c3cccs3)cc2C1=O	none
C[C@@H]1CN([C@@H](C)CO)C(=O)CCCn2cc(nn2)CO[C@@H]1CN(C)S(=O)(=O)c1ccc(F)cc1	none (no result: INS-1E ATP HTS)
COc1ccc(NC(=O)Nc2ccc3c(c2)CC(=O)N([C@H](C)CO)C[C@H](C)[C@H](CN(C)S(=O)(=O)c2ccc(C)cc2)O3)cc1	none
C[C@@H]1CCCCO[C@H](CN(C)Cc2ccc(C(F)(F)F)cc2)[C@@H](C)CN([C@H](C)CO)C(=O)c2cc(NS(=O)(=O)c3cccs3)ccc2O1	none (no result: A1 apoptosis 2)
C[C@H](CO)N1C[C@H](C)[C@H](CN(C)Cc2cccc(C(F)(F)F)c2)Oc2ncc(-c3cc4ccccc4o3)cc2C1=O	T cruzi HTS 90 (no result: A1 apoptosis 2, INS-1E ATP HTS)
C[C@@H]1CN([C@@H](C)CO)C(=O)c2cc(NC(=O)Nc3ccc(C(F)(F)F)cc3)ccc2O[C@@H]1CN(C)S(=O)(=O)c1ccc(F)cc1	T cruzi HTS 68
C[C@@H]1CN([C@@H](C)CO)C(=O)Cc2cc(NC(=O)Cc3ccccc3)ccc2O[C@@H]1CN(C)Cc1ccc(Cl)c(Cl)c1	T cruzi HTS 65.9
C[C@@H]1CN([C@@H](C)CO)C(=O)Cc2cc(NC(=O)Cc3cn(C)c4ccccc34)ccc2O[C@@H]1CN(C)Cc1ccc(Cl)c(Cl)c1	T cruzi HTS 69 (no result: A1 apoptosis 2)
C[C@@H]1CN([C@@H](C)CO)C(=O)c2cc(NC(=O)Cc3cn(C)c4ccccc34)ccc2O[C@@H]1CN(C)Cc1ccc(Cl)c(Cl)c1	none
C[C@H]1CN([C@@H](C)CO)C(=O)c2cccc(NC(=O)Nc3ccc(C(F)(F)F)cc3)c2O[C@@H]1CN(C)Cc1ccc(Cl)c(Cl)c1	T cruzi HTS 77
C[C@H](CO)N1C[C@H](C)[C@H](CN(C)Cc2ccc(Cl)c(Cl)c2)Oc2c(NC(=O)Nc3ccc(F)cc3)cccc2C1=O	none (no result: A1 apoptosis 2)
Cc1ccc(S(=O)(=O)Nc2ccc3c(c2)C(=O)N([C@@H](C)CO)C[C@@H](C)[C@H](CN(C)Cc2ccc(-c4ccccc4)cc2)O3)cc1	T cruzi HTS inconclusive (no result: A1 apoptosis 2)
C[C@@H]1CN([C@@H](C)CO)C(=O)c2cccc(NC(=O)Nc3ccc(C(F)(F)F)cc3)c2O[C@H]1CN(C)C(=O)Nc1ccc(C(F)(F)F)cc1	T cruzi HTS 72
C[C@H]1CN([C@@H](C)CO)C(=O)Cc2cc(NC(=O)Nc3ccccc3)ccc2O[C@@H]1CN(C)S(=O)(=O)c1ccc(F)cc1	none (no result: A1 apoptosis 2)
COc1ccc(CN(C)C[C@@H]2Oc3ccc(NC(=O)Nc4ccc(C(F)(F)F)cc4)cc3CC(=O)N([C@H](C)CO)C[C@H]2C)cc1	none
O=C(N/N=C/c1cccc(B(O)O)c1)c1ccccn1	none
C[C@@H]1CN([C@@H](C)CO)C(=O)Cc2cc(NC(=O)Cc3cn(C)c4ccccc34)ccc2O[C@H]1CN(C)Cc1ccc(Cl)c(Cl)c1	none (no result: T cruzi HTS, INS-1E ATP HTS)
C[C@H]1CN([C@@H](C)CO)C(=O)c2cc(NS(C)(=O)=O)ccc2O[C@H]1CN(C)CC1CC1	none
C[C@H]1CN([C@@H](C)CO)C(=O)c2cc(NS(=O)(=O)c3ccc(Cl)cc3)ccc2O[C@H]1CN(C)S(=O)(=O)c1ccc(F)cc1	none (no result: A1 apoptosis 2)
O=C(CCCCCCC(=O)N/N=C/c1ccc(O)cc1)NO	none (no result: T cruzi HTS, INS-1E ATP HTS)
C[C@@H]1CCCCO[C@@H](CN(C)Cc2ccc(C(F)(F)F)cc2)[C@@H](C)CN([C@H](C)CO)C(=O)c2cc(NS(=O)(=O)c3cccs3)ccc2O1	T cruzi HTS 64 (no result: A1 apoptosis 2)
C[C@H](CO)N1C[C@H](C)[C@H](CN(C)Cc2ccc(-c3ccccc3)cc2)Oc2c(NC(=O)c3ccncc3)cccc2C1=O	T cruzi HTS 68
C[C@@H]1CN([C@@H](C)CO)C(=O)c2cc(NC(=O)Nc3ccccc3)ccc2O[C@@H](C)CCCCO[C@@H]1CN(C)Cc1ccc(C(F)(F)F)cc1	none (no result: T cruzi HTS, INS-1E ATP HTS)
Cc1ccc(S(=O)(=O)N(C)C[C@@H]2Oc3ccc(NC(=O)c4ccncc4)cc3C(=O)N([C@H](C)CO)C[C@H]2C)cc1	none (no result: A1 apoptosis 2)
COc1ccc(CN(C)C[C@@H]2Oc3ccc(NC(=O)Nc4ccc(C(F)(F)F)cc4)cc3CC(=O)N([C@H](C)CO)C[C@@H]2C)cc1	none (no result: T cruzi HTS)
C[C@@H]1CCCCO[C@H](CN(C)Cc2ccccc2)[C@@H](C)CN([C@H](C)CO)C(=O)c2cc(NC(=O)Nc3ccc(F)cc3)ccc2O1	none
COc1ccc(NC(=O)Nc2ccc3c(c2)CC(=O)N([C@H](C)CO)C[C@@H](C)[C@H](CN(C)Cc2ccc(C(F)(F)F)cc2)O3)cc1	T cruzi HTS inconclusive
Cc1ccc(S(=O)(=O)Nc2ccc3c(c2)C(=O)N([C@H](C)CO)C[C@H](C)[C@H](CN(C)S(=O)(=O)c2ccc(Cl)cc2)O3)cc1	T cruzi HTS 47 (no result: A1 apoptosis 2, INS-1E ATP HTS)
COc1ccc(NC(=O)Nc2ccc3c(c2)C(=O)N([C@H](C)CO)C[C@H](C)[C@@H](CN(C)CC2CCCCC2)OCCCC[C@@H](C)O3)cc1	T cruzi HTS 76 (no result: A1 apoptosis 2)
COc1ccc(NC(=O)N(C)C[C@H]2Oc3c(NS(=O)(=O)c4ccc(F)cc4)cccc3C(=O)N([C@@H](C)CO)C[C@H]2C)cc1	T cruzi HTS 64
C[C@H]1CN([C@@H](C)CO)C(=O)Cc2cc(NC(=O)C3CCCCC3)ccc2O[C@H]1CN(C)C(=O)Nc1cccc2ccccc12	none (no result: A1 apoptosis 2)
Cc1ccc(S(=O)(=O)Nc2ccc3c(c2)C(=O)N([C@H](C)CO)C[C@@H](C)[C@@H](CN(C)C(=O)Nc2ccc4c(c2)OCO4)OCCCC[C@H](C)O3)cc1	none (no result: T cruzi HTS, INS-1E ATP HTS)
C[C@H]1CN([C@@H](C)CO)C(=O)Cc2cc(NS(=O)(=O)c3cccs3)ccc2O[C@@H]1CN(C)S(=O)(=O)c1cccs1	none (no result: A1 apoptosis 2)
C[C@@H]1CN([C@@H](C)CO)C(=O)c2cccc(NC(=O)c3ccncc3)c2O[C@H]1CN(C)Cc1ccc(C(=O)O)cc1	none
C/C=C\C=C/C1OC(O)(C(CC)C(=O)NC/C=C\C=C(\C)C(OC)C(C)C2OC(\C=C/C=C\C=C(\C)C(=O)c3c(O)cc[nH]c3=O)C(O)C2O)C(O)C(O)C1(C)C (centres undefined)	none (no result: T cruzi HTS, INS-1E ATP HTS)
C[C@H]1CN([C@@H](C)CO)C(=O)Cc2cc(NS(=O)(=O)c3ccccc3)ccc2O[C@H]1CN(C)Cc1ccc(-c2ccccc2)cc1	none (no result: A1 apoptosis 2)
Cc1ccc(S(=O)(=O)Nc2ccc3c(c2)C(=O)N([C@@H](C)CO)C[C@H](C)[C@@H](CN(C)Cc2ccc(-c4ccccc4)cc2)O3)cc1	T cruzi HTS 78

Screening results from PubChem BioAssay.
